Assay results gathered from unrelated publications.
Protocols differ between the studies behind these lines.
DCLK3: Serine/threonine-protein kinase DCLK3 (DCLK3, Homo sapiens, UniProt Q9C098)
mraY: mraY (Staphylococcus aureus, UniProt Q2FZ93)

`Cc1cc(-c2ccnc3[nH]cc(F)c23)cc(F)c1[C@@]1(O)[C@H](C)CN(C2CCS(=O)(=O)CC2)C[C@@H]1C` has a remaining activity of 31.3% (Rho-associated protein kinase 1 (ROCK1, Homo sapiens, UniProt Q13464); enzyme activity, inhibitor; 15 nM).
With `NC/C(=C\F)COc1cccc(Cn2c(=S)[nH]c(=O)c3[nH]cnc32)c1` the inhibition was < 50% (Melatonin receptor type 1A (MTNR1A, Homo sapiens, UniProt P48039); ligand displacement, radioligand; 10 µM).
With `Cc1cc(S(=O)(=O)N[C@H]2CC[C@H](CN3CCN(c4ccc(C5CCC(=O)NC5=O)cc4F)CC3)CC2)ccc1Nc1ncc(C(F)(F)F)c(N2CCC[C@](C)(O)C2)n1` (stereo partly drawn) the remaining binding was 50% (Aurora kinase C (AURKC, Homo sapiens, UniProt Q9UQB9); binding, competition with immobilised ligand; 1 µM).
`COc1ccc2oc(-c3ccc4nc(N)oc4c3)c/c(=N\c3ccccc3NC(=O)CCN)c2c1` has a remaining binding of 104% (Mitogen-activated protein kinase kinase kinase 8 (MAP3K8, Homo sapiens, UniProt P41279); binding; 1 µM).
`CSCC[C@H](NC(C)=O)C(=O)N[C@@H](CC(=O)O)C(=O)N[C@@H](Cc1ccccc1)C(N)=O` has an Emax of 38.1% (Gastrin/cholecystokinin type B receptor (CCKBR, Homo sapiens, UniProt P32239); β-arrestin recruitment, agonist; HTLA).
`C[C@]1(O)CCCN(c2nc(Nc3ccc(S(=O)(=O)N[C@H]4CC[C@H](CN5CCN(c6ccc(C7CCC(=O)NC7=O)cc6F)CC5)CC4)cc3F)ncc2C(F)(F)F)C1` (stereo partly drawn) gave a remaining binding of 43% (DCLK3; binding, competition with immobilised ligand; 1 µM).
`CCCCC(=O)Nc1ccc(-c2ccc3ncn(CCC)c(=O)c3c2)cn1` has a remaining binding of 79% (Serine/threonine-protein kinase SIK1 (SIK1, Homo sapiens, UniProt P57059); binding, competition with immobilised ligand; 0.5 µM).
With `CCCCCCC#Cc1cncc(-c2nnc(SCc3ccc([N+](=O)[O-])cc3)n2CCCN)c1` the inhibition was 82% (mraY; cell-free assay, inhibitor; 250 µM).
For `CCN1/C(=C/C(C)=O)Sc2ccc(F)cc21`, the inhibition was 0% (B1 bradykinin receptor (BDKRB1, Homo sapiens, UniProt P46663); ligand displacement, radioligand; 10 µM).
`CCCCCCC#Cc1cncc(-c2nnc(SCc3cc([N+](=O)[O-])cc([N+](=O)[O-])c3)n2CCOC2OC(CN)C(O)C2O)c1` (stereo not drawn) gave an inhibition of > 80% (mraY; cell-free assay, inhibitor; 250 µM).
`CNS(=O)(=O)c1ccc(Nc2ncc(C(F)(F)F)c(N3CCC[C@](C)(O)C3)n2)c(C)c1` gave a remaining binding of 41% (DCLK3; binding, competition with immobilised ligand; 1 µM).
For `CCCCCCC#Cc1cncc(-c2nnc(SCc3cc([N+](=O)[O-])cc([N+](=O)[O-])c3)n2C2CCNCC2)c1`, the inhibition was > 80% (mraY; cell-free assay, inhibitor; 250 µM).
The remaining binding of `C1=C/COCc2cc(ccc2OCCN2CCCC2)Nc2nccc(n2)-c2cccc(c2)COC/1` is reported as 17% (Receptor-type tyrosine-protein kinase FLT3 (FLT3, Homo sapiens, UniProt P36888, R834Q); binding; 0.1 µM).
`C[C@]1(O)CCCN(c2nc(Nc3ccc(S(=O)(=O)N[C@H]4CC[C@H](CN5CCN(c6ccc(C7CCC(=O)NC7=O)cc6F)CC5)CC4)cc3Cl)ncc2C(F)(F)F)C1` (stereo partly drawn) has a remaining binding of 52% (DCLK3; binding, competition with immobilised ligand; 1 µM).
For `CCCCCCC#Cc1cncc(-c2nnc(SCc3ccc([N+](=O)[O-])o3)n2CCCN)c1`, the inhibition was 71% (mraY; cell-free assay, inhibitor; 250 µM).
